Test results from ChEMBL document CHEMBL3352115, “Discovery of APD334: Design of a Clinical Stage Functional Antagonist of the Sphingosine-1-phosphate-1 Receptor” (ACS Med Chem Lett, 2014).
The source made the active and inactive calls. The rule behind the calls is not given here.

How the values were obtained:
[1] = Drug level in Sprague-Dawley rat plasma at 14.5 ug/hr/kg dosed as constant infusion measured after 48 hrs; assay type: ADME, organism-based; conditions: iv
Procedure, shortened: (§1)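 Male Sprague–Dawley rats given constant infusion at 14.5 μg/h/kg for 48 h; brain and plasma concentrations measured at 48 h.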

[2] = Systemic clearance in rat at 1 mg/kg, iv; assay type: ADME, organism-based; design: dose 1 mg/kg, route intravenous; conditions: in vivo
Rattus norvegicus [3] = assay: Induction of body weight regain in Lewis rat collagen-induced arthritis model at 3 mg/kg, po qd measured on day 17 (reference value: 160.3 +/- 2.3 g); assay type: functional
[4] = target: Sphingosine 1-phosphate receptor 1 (Macaca mulatta) (UniProt H9EUW9); assay: Agonist activity at monkey S1P1 receptor assessed as cAMP accumulation by HTRF assay relative to S1P; assay type: functional
Procedure, shortened: (§2)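 HTRF cyclase (cAMP) functional assay at S1P1 of each species; EC50 taken as mean of three or more replicates; efficacy given as % agonism relative to S1P.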

[5] = Cmax in rat at 1 mg/kg, iv or 1 mg/kg, po; assay type: ADME, organism-based; conditions: in vivo
Mus musculus [6] = assay: Reduction in peripheral lymphocyte count in orally dosed mouse measured after 24 hrs; assay type: ADME, organism-based
[7] = Oral bioavailability in rat at 1 mg/kg; assay type: ADME, organism-based; conditions: in vivo
[8] = Half life in dog liver microsomes; assay type: ADME, Canis lupus familiaris
Procedure, shortened: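 Stability on incubation with liver microsomes of each species; half-life reported.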

Cytochrome P450 1A2 = Cytochrome P450 1A2 (Homo sapiens, UniProt P05177); assay: Inhibition of CYP1A2 (unknown origin); assay type: ADME
Rattus norvegicus [9] = assay: Reduction in ankle diameter in Lewis rat collagen-induced arthritis model at 1 mg/kg, po qd measured on day 17 (reference value: +/- inches); assay type: functional
Procedure, shortened: (§3)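 Female Lewis rats with collagen-induced arthritis, prophylactic daily oral dosing; ankle diameter (inches) and body weight recorded at day 17 end point; mean ± SEM.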

[10] = target: Sphingosine-1-phosphate receptor 1 (Canis lupus familiaris, UniProt W5VNF7); assay: Agonist activity at dog S1P1 receptor assessed as cAMP accumulation by HTRF assay; assay type: functional; procedure, shortened: as §2
Rattus norvegicus [11] = assay: Toxicity in Sprague-Dawley rat assessed as mortality at 1000 mg/kg during 14 day repeat dose study; assay type: organism-based; design: dose 1000 mg/kg; conditions: in vivo, 336 h
Procedure, shortened: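 14-day repeat-dose rat toxicity study with dose groups of 30, 100, 300 and 1000 mg/kg; animals monitored for tolerability, mortality and CNS clinical signs.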

[12] = AUC (0 to infinity) in rat at 1 mg/kg, iv or 1 mg/kg, po; assay type: ADME, organism-based; conditions: plasma
Procedure, shortened: (§4)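 Preclinical iv/po PK; amorphous free acid dosed orally as a suspension in 0.5% methyl cellulose; clearance and Vss from intravenous administration.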

Rattus norvegicus [13] = assay: Systemic clearance in rat at 1 mg/kg, iv relative to liver blood flow; assay type: ADME, organism-based; design: dose 1 mg/kg, route intravenous; conditions: in vivo
Canis familiaris [14] = assay: Reduction in peripheral lymphocyte count in orally dosed dog measured after 24 hrs; assay type: ADME, organism-based; conditions: Canis lupus familiaris
[15] = Ratio of drug level in brain to plasma of Sprague-Dawley rat at 14.5 ug/hr/kg dosed as constant infusion measured after 48 hrs; assay type: ADME, organism-based; conditions: iv, read-out: BPR
Procedure, shortened: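 Male Sprague–Dawley rats given 48 h constant infusion at 14.5 μg/h/kg; brain and plasma concentrations measured at 48 h to give B/P ratio.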

Cytochrome P450 2C9 = Cytochrome P450 2C9 (Homo sapiens, UniProt P11712); assay: Inhibition of CYP2C9 (unknown origin); assay type: ADME
[16] = Cmax in dog at 1 mg/kg, iv or 3 mg/kg, po; assay type: ADME, organism-based, Canis lupus familiaris; conditions: in vivo; procedure, shortened: as §4
Canis familiaris [17] = assay: Effect on body temperature in telemeterized dog up to 40 mg/kg; assay type: ADME, organism-based, Canis lupus familiaris; design: dose 40 mg/kg; conditions: in vivo
Procedure, shortened: (§5)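 Telemeterized dogs dosed at levels up to 40 mg/kg; pulse pressure, heart rate, body temperature and ECG parameters monitored.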

Cytochrome P450 2C19 = Cytochrome P450 2C19 (Homo sapiens, UniProt P33261); assay: Inhibition of CYP2C19 (unknown origin); assay type: ADME
[18] = Tmax in rat at 1 mg/kg, iv or 1 mg/kg, po; assay type: ADME, organism-based; conditions: in vivo
[19] = target: Sphingosine 1-phosphate receptor 1 (Macaca mulatta, UniProt H9EUW9); assay: Agonist activity at monkey S1P1 receptor assessed as cAMP accumulation by HTRF assay; assay type: functional; procedure, shortened: as §2
[20] = Protein binding in rat plasma; assay type: ADME, cell-free; conditions: read-out: PPB (converted)
Mus musculus [21] = assay: Prevention of onset and severity of disease in C57Bl/6 mouse experimental autoimmune encephalomyelitis model of multiple sclerosis at 0.3 to 3 mg/kg dosed once daily beginning on day 3 and continued to day 25; assay type: functional, organism-based
Procedure, shortened: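 Female C57Bl/6 mice immunized with MOG35–55 as autoantigen; oral dosing once daily from day 3 to day 25 in 0.5% methylcellulose vehicle; clinical scores followed beyond end of dosing.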

Mus musculus [22] = assay: Reduction in inflammatory foci in C57Bl/6 mouse experimental autoimmune encephalomyelitis model of multiple sclerosis at 3 mg/kg dosed once daily beginning on day 18 and continued to day 37 by immunofluorescent staining method; assay type: functional, organism-based; design: dose 3 mg/kg
Procedure, shortened: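 Therapeutic EAE in female C57Bl/6 mice, dosing from day 18; spinal cord and brain collected day 37; cerebellum sections immunostained for CD45 and CD3 with DAPI counterstain; inflammatory foci and infiltrating lymphocytes assessed.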

[23] = Volume of distribution at steady state in dog at 1 mg/kg, iv; assay type: ADME, organism-based, Canis lupus familiaris; design: dose 1 mg/kg, route intravenous; conditions: in vivo, read-out: Vdss
[24] = Oral bioavailability in dog at 3 mg/kg; assay type: ADME, organism-based, Canis lupus familiaris; conditions: in vivo
[25] = Drug level in Sprague-Dawley rat brain at 14.5 ug/hr/kg dosed as constant infusion measured after 48 hrs; assay type: ADME, organism-based; conditions: iv, read-out: Drug uptake; procedure, shortened: as §1
[26] = AUC (0 to infinity) in dog at 1 mg/kg, iv or 3 mg/kg, po; assay type: ADME, organism-based, Canis lupus familiaris; conditions: plasma; procedure, shortened: as §4
[27] = target: Sphingosine 1-phosphate receptor 1 (Rattus norvegicus, UniProt P48303); assay: Agonist activity at rat S1P1 receptor assessed as cAMP accumulation by HTRF assay; assay type: functional; procedure, shortened: as §2
[28] = Cmax in mouse at 1 mg/kg, iv or 1 mg/kg, po; assay type: ADME, organism-based; conditions: in vivo; procedure, shortened: as §4
Canis familiaris [29] = assay: Effect on ECG parameters in telemeterized dog up to 40 mg/kg; assay type: ADME, organism-based, Canis lupus familiaris; design: dose 40 mg/kg; conditions: in vivo; procedure, shortened: as §5
[30] = target: Sphingosine 1-phosphate receptor 4 (Homo sapiens) (UniProt O95977); assay: Agonist activity at human S1P4 receptor by beta-arrestin recruitment assay relative to S1P
[31] = Tmax in dog at 1 mg/kg, iv or 3 mg/kg, po; assay type: ADME, organism-based, Canis lupus familiaris; conditions: in vivo
[32] = Volume of distribution at steady state in mouse at 1 mg/kg, iv; assay type: ADME, organism-based; design: dose 1 mg/kg, route intravenous; conditions: in vivo, read-out: Vdss
[33] = Cmax in Sprague-Dawley rat at 300 mg/kg; assay type: ADME, organism-based; design: dose 300 mg/kg; conditions: in vivo
Procedure, shortened: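 Sprague–Dawley rats dosed at 300 and 1000 mg/kg in a separate dose-proportionality exposure study; Cmax determined.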

Rattus norvegicus [34] = assay: Reduction in ankle diameter in Lewis rat collagen-induced arthritis model at 3 mg/kg, po qd measured on day 17 (reference value: +/- inches); assay type: functional; procedure, shortened: as §3
Rhesus monkey = assay: Systemic clearance in monkey at 1 mg/kg, iv relative to liver blood flow; assay type: ADME, organism-based, Macaca mulatta; design: dose 1 mg/kg, route intravenous; conditions: in vivo
[35] = Volume of distribution at steady state in rat at 1 mg/kg, iv; assay type: ADME, organism-based; design: dose 1 mg/kg, route intravenous; conditions: in vivo, read-out: Vdss
Canis familiaris [36] = assay: Effect on heart rate in telemeterized dog up to 40 mg/kg; assay type: ADME, organism-based, Canis lupus familiaris; design: dose 40 mg/kg; conditions: in vivo; procedure, shortened: as §5
[37] = Systemic clearance in mouse at 1 mg/kg, iv; assay type: ADME, organism-based; design: dose 1 mg/kg, route intravenous; conditions: in vivo
Rattus norvegicus [38] = assay: Reduction in peripheral lymphocyte count in orally dosed rat measured after 24 hrs; assay type: ADME, organism-based

Chain of Cytochrome P450 2C19 (P33261 whole entry): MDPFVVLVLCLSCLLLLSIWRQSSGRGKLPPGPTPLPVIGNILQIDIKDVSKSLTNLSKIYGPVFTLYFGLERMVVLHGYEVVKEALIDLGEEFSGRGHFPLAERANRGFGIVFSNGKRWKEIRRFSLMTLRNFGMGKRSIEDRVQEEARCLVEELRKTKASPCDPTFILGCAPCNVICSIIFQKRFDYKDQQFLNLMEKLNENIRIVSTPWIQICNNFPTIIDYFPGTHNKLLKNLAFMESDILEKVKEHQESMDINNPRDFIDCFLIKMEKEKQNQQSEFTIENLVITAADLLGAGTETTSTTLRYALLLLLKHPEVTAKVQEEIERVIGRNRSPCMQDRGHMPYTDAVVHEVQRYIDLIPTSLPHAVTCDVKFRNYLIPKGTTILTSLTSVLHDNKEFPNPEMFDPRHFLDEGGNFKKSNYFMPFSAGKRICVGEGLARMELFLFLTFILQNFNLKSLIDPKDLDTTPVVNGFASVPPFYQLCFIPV
Chain of Sphingosine 1-phosphate receptor 1 (Macaca mulatta, UniProt H9EUW9) (H9EUW9 whole entry): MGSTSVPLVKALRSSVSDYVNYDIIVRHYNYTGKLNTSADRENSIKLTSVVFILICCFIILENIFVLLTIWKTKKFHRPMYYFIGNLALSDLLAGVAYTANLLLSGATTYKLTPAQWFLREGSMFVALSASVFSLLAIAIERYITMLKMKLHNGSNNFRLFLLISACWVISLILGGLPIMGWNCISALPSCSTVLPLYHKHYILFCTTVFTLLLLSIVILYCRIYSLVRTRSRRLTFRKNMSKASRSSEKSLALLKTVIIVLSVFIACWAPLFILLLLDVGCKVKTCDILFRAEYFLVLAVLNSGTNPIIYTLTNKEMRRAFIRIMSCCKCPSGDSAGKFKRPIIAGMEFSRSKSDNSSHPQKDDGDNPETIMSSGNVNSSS
Chain of Sphingosine 1-phosphate receptor 1 (Macaca mulatta) (H9EUW9 as listed by the source): as the sequence (H9EUW9 whole entry) above
Chain of Sphingosine 1-phosphate receptor 1 (Rattus norvegicus, UniProt P48303) (P48303 whole entry): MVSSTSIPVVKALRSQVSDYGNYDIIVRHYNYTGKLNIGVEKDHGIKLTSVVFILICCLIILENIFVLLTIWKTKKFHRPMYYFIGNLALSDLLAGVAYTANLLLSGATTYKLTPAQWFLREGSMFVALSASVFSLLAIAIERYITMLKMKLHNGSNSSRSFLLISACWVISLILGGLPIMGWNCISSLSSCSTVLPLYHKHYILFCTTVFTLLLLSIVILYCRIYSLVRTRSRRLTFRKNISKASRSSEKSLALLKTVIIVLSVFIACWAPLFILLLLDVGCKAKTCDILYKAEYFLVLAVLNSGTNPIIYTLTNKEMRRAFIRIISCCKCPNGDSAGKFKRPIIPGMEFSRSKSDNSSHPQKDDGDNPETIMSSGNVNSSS
Chain of Cytochrome P450 2C9 (P11712 whole entry): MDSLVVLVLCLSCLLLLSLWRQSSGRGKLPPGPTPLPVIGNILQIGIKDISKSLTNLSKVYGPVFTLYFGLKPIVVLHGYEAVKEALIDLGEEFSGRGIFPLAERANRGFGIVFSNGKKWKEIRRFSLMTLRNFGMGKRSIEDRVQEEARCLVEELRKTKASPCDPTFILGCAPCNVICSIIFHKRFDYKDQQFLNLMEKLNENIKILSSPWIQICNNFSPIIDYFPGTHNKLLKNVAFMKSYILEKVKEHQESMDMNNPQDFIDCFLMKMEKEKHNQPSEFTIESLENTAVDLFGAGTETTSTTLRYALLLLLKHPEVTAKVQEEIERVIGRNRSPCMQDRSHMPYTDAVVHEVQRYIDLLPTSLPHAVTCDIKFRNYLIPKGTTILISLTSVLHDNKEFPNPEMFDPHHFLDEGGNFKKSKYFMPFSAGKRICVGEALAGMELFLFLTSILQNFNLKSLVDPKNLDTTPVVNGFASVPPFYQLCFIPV
Chain of Sphingosine 1-phosphate receptor 4 (Homo sapiens) (O95977 whole entry): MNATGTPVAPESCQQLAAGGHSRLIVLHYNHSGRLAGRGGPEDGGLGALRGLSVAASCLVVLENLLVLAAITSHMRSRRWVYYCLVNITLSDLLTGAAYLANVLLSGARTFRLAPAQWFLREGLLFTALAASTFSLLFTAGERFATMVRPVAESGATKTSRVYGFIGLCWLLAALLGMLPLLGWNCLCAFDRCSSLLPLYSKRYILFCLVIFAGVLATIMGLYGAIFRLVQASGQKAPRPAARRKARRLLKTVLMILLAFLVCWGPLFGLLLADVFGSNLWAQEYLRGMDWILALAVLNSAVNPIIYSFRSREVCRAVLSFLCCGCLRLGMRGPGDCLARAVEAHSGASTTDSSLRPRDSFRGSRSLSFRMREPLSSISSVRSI
Chain of Sphingosine-1-phosphate receptor 1 (W5VNF7 whole entry): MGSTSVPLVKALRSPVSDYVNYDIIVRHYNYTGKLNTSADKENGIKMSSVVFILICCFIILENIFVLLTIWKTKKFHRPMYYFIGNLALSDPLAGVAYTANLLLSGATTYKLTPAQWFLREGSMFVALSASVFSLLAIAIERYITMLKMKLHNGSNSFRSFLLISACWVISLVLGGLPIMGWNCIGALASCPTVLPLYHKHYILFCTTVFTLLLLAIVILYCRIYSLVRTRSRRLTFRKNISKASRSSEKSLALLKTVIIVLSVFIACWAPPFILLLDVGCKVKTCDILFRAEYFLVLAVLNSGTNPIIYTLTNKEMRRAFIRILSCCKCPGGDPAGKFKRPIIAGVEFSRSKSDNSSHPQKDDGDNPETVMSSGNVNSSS
Chain of Cytochrome P450 1A2 (P05177 whole entry): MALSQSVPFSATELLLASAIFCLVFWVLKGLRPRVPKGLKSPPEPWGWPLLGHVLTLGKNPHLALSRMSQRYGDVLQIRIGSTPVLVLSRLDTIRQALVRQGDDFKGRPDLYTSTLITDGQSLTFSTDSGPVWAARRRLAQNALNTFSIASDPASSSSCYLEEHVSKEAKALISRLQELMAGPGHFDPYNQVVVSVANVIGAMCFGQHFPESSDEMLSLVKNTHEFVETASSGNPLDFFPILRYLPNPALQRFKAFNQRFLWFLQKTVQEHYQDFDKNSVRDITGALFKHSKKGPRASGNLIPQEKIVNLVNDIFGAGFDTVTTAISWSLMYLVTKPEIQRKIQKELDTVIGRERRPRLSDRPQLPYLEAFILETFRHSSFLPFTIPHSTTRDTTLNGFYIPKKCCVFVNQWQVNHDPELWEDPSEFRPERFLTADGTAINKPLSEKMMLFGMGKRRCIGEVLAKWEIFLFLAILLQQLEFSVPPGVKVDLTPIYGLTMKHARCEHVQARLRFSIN

`O=C(O)C[C@H]1CCc2c1[nH]c1ccc(OCc3ccc(C4CCCC4)c(C(F)(F)F)c3)cc21` [ETRASIMOD] gave a concentration at 48 h [1] of 110 nM, a clearance [2] of 2.42 mL/min/kg and an Activity (Rattus norvegicus [3]) of 182.3 g. It also gave an Emax [4] of 95%, a Cmax [5] of 218 ng/mL and an IC50 (Mus musculus [6]) of 101 nM. The bioavailability [7] was 54%, the half-life [8] was over 1 h and the IC50 (Cytochrome P450 1A2) was over 50000 nM. For the same molecule, the Activity (Rattus norvegicus [9]) was 0.2803 inches, the EC50 [10] was 0.34 nM and the Activity (Rattus norvegicus [11]) was “Toxic”. The AUC(0-inf) [12] was 3790 ng·h/mL, the CL (Rattus norvegicus [13]) was 3.45% and the IC50 (Canis familiaris [14]) was 58 nM. For the same molecule, the Kp at 48 h [15] was 1.9, the IC50 (Cytochrome P450 2C9) was over 50000 nM and the Cmax [16] was 3710 ng/mL. The Activity (Canis familiaris [17]) was “Non-toxic”, the IC50 (Cytochrome P450 2C19) was over 50000 nM and the Tmax [18] was 7.33 h. For the same molecule, the EC50 [19] was 0.32 nM, the fraction unbound [20] was 0.02 and the Activity (Mus musculus [21]) was “Active”. For the same molecule, the Activity (Mus musculus [22]) was “Active”, the Vd [23] was 0.609 L/kg and the bioavailability [24] was 73.2%. It also gave a concentration at 48 h [25] of 210 nM, an AUC(0-inf) [26] of 164000 ng·h/mL and an EC50 [27] of 0.32 nM. The Cmax [28] was 780 ng/mL, the Activity (Canis familiaris [29]) was “Non-toxic” and the Emax [30] was 63%. For the same molecule, the Tmax [31] was 7.33 h, the Vd [32] was 1.93 L/kg and the Cmax [33] was 136000 nM. For the same molecule, the Activity (Rattus norvegicus [34]) was 0.269 inches, the CL (Rhesus monkey) was 2.23% and the Vd [35] was 1.61 L/kg. For the same molecule, the Activity (Canis familiaris [36]) was “Non-toxic”, the clearance [37] was 1.83 mL/min/kg and the IC50 (Rattus norvegicus [38]) was 51 nM.
